In ChEMBL document CHEMBL1649236, “The structure of the dizinc subclass B2 metallo-beta-lactamase CphA reveals that the second inhibitory zinc ion binds in the histidine site” (Antimicrob Agents Chemother, 2009):

How the values were obtained:
Aeromonas hydrophila [1] = assay: Ratio of Kcat to Km for Aeromonas hydrophila metallo-betalactamase CphA N233A mutant expressed in Escherichia coli BL21(DE3) by spectrophotometric analysis in presence of < 0.4 uM zinc ions
In short: (§1)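 Steady-state kinetics (kcat, Km, kcat/Km) at 30°C in 15 mM cacodylate pH 6.5, no added Zn2+ (free [Zn2+] < 0.4 µM), enzyme as the mono-zinc form (one Zn per molecule). Substrates imipenem, nitrocefin and CENTA. N233A mutant from E. coli BL21 (DE3) pLysS Star, purified to homogeneity, mass checked by ESI-MS. Standard errors below 10%.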

Aeromonas hydrophila [2] = assay: Activity of Aeromonas hydrophila metallo-betalactamase CphA N233A mutant expressed in Escherichia coli BL21(DE3) by spectrophotometric analysis in presence of < 0.4 uM zinc ions; in short: as §1

| SMILES | kcat/Km (Aeromonas hydrophila [1]) | Km (Aeromonas hydrophila [2]) | kcat (Aeromonas hydrophila [2]) |
| --- | --- | --- | --- |
| O=C(Cc1cccs1)N[C@@H]1C(=O)N2C(C(=O)O)=C(/C=C/c3ccc([N+](=O)[O-])cc3[N+](=O)[O-])CS[C@H]12 | 520 M⁻¹ s⁻¹ | 55 µM | 0.03 s⁻¹ |
| O=C(Cc1cccs1)N[C@@H]1C(=O)N2C(C(=O)O)=C(CSc3ccc([N+](=O)[O-])c(C(=O)O)c3)CS[C@H]12 | 250 M⁻¹ s⁻¹ | 14 µM | 0.0035 s⁻¹ |
| C[C@@H](O)[C@H]1C(=O)N2C(C(=O)O)=C(SCCNC=N)C[C@H]12 | 700000 M⁻¹ s⁻¹ | > 1000 µM | > 700 s⁻¹ |
